Assay outcomes deposited in PubChem by several laboratories.
Rows were chosen to be rich in hits. Some 2% of all compounds tested hit in one or more screens of this group.
Arr AP2 block = inhibitors of human beta-arrestin and AP2 interaction. inhibition, % at 10 µM. FITC-arrestin peptide / GST-AP2 beads, flow cytometry; AP2 beta2 appendage carries R879A mutation. actives 0.31% (n = 340,000). AID 504490;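 active = inhibition above a set limit, near 3 SD of compounds lacking own fluorescence, cut at about 54% in these data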;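 also: plate controls were DMSO wells for no effect and 5 µM unlabelled arrestin peptide for full effect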
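Assay system: GST-AP2 R879A bound to glutathione beads, E. coli-expressed; Medium: PBS with 0.05% Tween 20 and 0.1% BSA; Also added: fluorescein-tagged arrestin peptide at 50 nM final; Timing: 12 min plus 1 h, RT; Measured by: flow cytometry, FL1 (488/535 nm); Evaluation: percent drop in bead-associated FITC signal.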
B2AR ag = activates human beta-2 adrenergic receptor causing internalization | P07550 | Am2.2-beta2AR cells, FAP receptor internalization, flow cytometry | response, % (no concentration beside the values) | actives 0.43% (n = 340,000);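 active = response above a set limit, near 3 SD of response in nonfluorescent compounds, cut at about 42% in these data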
Lipid droplet = modulators of hepatic lipid droplet formation; AML12 mouse hepatocytes, oleate lipid droplets, BODIPY imaging; inhibition, % at 6.5 µM; actives 0.4% (n = 240,000);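 active = lipid droplet intensity inhibited by at least 50%, with more than 500 cells counted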
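Assay system: AML12 hepatocytes (mouse) / Also added: 100 µM oleic acid challenge / Times: overnight treatment with compound plus oleate / Detection: high-content imaging of BODIPY-stained droplets and DAPI nuclei / Evaluation: % inhibition of lipid droplet signal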
GRK2 inh = human GRK2 inhibition via aptamer displacement; P25098; bead flow cytometry, FAM-aptamer displacement from GRK2; inhibition of aptamer binding, % at 10 µM; actives 0.59% (n = 330,000); AID 488847;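 active = inhibition of aptamer binding above 40%, roughly 3 SD of noise, on plates passing a quality check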;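 also: median bead fluorescence of bound FAM aptamer so fluorescent compounds give negative values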
H9c2 TAG inh = reduces triacylglycerol accumulation in H9c2 cells; Nile Red lipid (TAG) fluorescence; cells loaded with 200 µM oleic acid; inhibition, % at 12.5 µM; actives 0.66% (n = 230,000);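 active = pattern-corrected inhibition of lipid staining of at least 50% with the nuclear-stain viability signal not falling by more than 50%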;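 also: 0% = DMSO wells and 100% = triacsin C control wells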
NTR1 ag = agonists of human neurotensin receptor NTR1; P30989; NTR1-U2OS beta-arrestin-GFP spot imaging, agonist mode; activation, % at 20 µM; actives 0.17% (n = 330,000); AID 493036;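 active = activation at or above 40% of the spot to cytoplasm intensity ratio, with at least 20 cells analyzed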;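 also: 0% = DMSO without peptide and 100% = 100 nM NTR1 peptide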
Target sequence (P30989 whole entry, looked up): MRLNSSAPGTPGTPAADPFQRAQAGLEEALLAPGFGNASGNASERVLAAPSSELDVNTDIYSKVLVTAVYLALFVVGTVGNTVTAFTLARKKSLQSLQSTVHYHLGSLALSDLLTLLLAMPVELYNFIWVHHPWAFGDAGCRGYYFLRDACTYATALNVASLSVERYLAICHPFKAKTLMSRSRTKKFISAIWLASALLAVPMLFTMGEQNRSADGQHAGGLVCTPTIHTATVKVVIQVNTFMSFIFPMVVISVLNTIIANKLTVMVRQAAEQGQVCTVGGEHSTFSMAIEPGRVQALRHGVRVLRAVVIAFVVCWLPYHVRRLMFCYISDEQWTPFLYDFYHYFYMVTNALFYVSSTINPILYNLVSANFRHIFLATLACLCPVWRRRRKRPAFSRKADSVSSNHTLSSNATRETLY
Arr-AP2 CP1 = blocks beta-arrestin peptide binding to human AP2; shares compounds with Arr AP2 block; GST-AP2 beads, FITC arrestin peptide binding, flow cytometry; GST-fused beta2-adaptin appendage, R879A mutant; inhibition, % at 10 µM; actives 2% (n = 1,300);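 active = inhibition above a set limit, roughly 3 SD of non-fluorescent compound noise, cut at about 38% in these data; inactive = inhibition at or below that limit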;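 also: loss of bead fluorescence from 50 nM FITC arrestin peptide bound to appendage; 0% = negative control wells and 100% = excess unlabelled arrestin peptide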
GST-FITC bead = counter-screen for beta-arrestin AP2 inhibitors: GST-GSH bead binding | shares compounds with Arr AP2 block | GST-fluorescein binding to GSH beads, fluorescence | inhibition, % at 10 µM | actives 2% (n = 1,300) | AID 588338;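 active = inhibition above 50%, about 3 SD of the inhibition seen with non-fluorescent compounds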;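 also: fluorescein maleimide labelled GST captured on 4 micron glutathione beads; higher means more loss of bead fluorescence from quenching or blocked binding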
* marks the source's active call; other numbers are inactive results; x = not tested or not shown; ! = not confirmed by another sample.

SMILES	Arr AP2 block	B2AR ag	Lipid droplet	GRK2 inh	H9c2 TAG inh	NTR1 ag	Arr-AP2 CP1	GST-FITC bead
CC(C)(C)NC(=O)COC(=O)c1ccccc1OCC(=O)Nc1ccc(Br)cc1	103*	-15	-4	1	-16	0	-9	-3
CCOC(=O)C1=C(COC(=O)CCc2ccccc2)NC(=O)NC1C (configuration not stated)	3	-8	x	5	-5	0	-7	-2
COc1ccc(CC(=O)N2CCN(S(=O)(=O)c3cc(Cl)ccc3Cl)CC2)cc1	-4	0	x	2	13	1	x	x
C[C@]12C=CC(=O)C=C1CC[C@@H]1C2C(O)C[C@@]2(C)C1CC[C@]2(O)C(=O)COC(=O)CCC(=O)NC(CC(=O)O)C(=O)O (some centres not stated)	48	3	x	2	x	1	x	x
CCN(CC)CCNC(=O)C(=O)Nc1ccc2c(c1)N(S(=O)(=O)c1cccs1)CCC2	20	6	x	0	9	1	x	x
Oc1c(C=C2N=c3ccccc3=N2)sc(=S)n1C1CCCC1	110*	1	-27	28	-1	3	-2	-1
COc1cccc(NC(=O)CC(=O)c2ccccc2)c1	63*	-4	-27	5	x	0	-1	-8
COc1cc(C(=O)OCC(=O)c2c(N)n(C)c(=O)n(C)c2=O)ccc1OCCC(C)C	55*	-6	14	1	-18	2	6	-4
CC1CC(C)CN(c2oc(-c3ccccc3Cl)nc2C#N)C1 (configuration not stated)	118*	3	-2	0	x	1	14	-1
Cc1cc(C)n(CC(=O)O)c(=O)c1[N+](=O)[O-]	66*	14	-1	3	-11	2	-11	-2
O=C(/C=C/c1ccccc1)c1ccccc1	22	12	6	3	9	6	x	x
CCCC(=O)NC1=C(Cl)C(=O)c2ccccc2C1=O	27	38	x	x	27	x	x	x
O=C(NCCc1nc2ccccc2[nH]1)c1ccc(Cl)c([N+](=O)[O-])c1	48	13	-4	0	13	0	x	x
Nc1ccc(N(c2ccccc2)c2ccc(N)cc2)cc1	59*	6	x	0	-41	6	10	16
CCOc1ccc2nc(NC(=O)CS(=O)(=O)c3ccccc3)sc2c1	81*	1	-2	4	-1	-1	4	-2
Cc1ccc(C)c(S(=O)(=O)N2CCN(C(=O)Cn3cnc4c3c(=O)n(C)c(=O)n4C)CC2)c1	-2	3	2	3	2	0	x	x
CCS(=O)(=O)c1ccc(O)c(NC(=O)c2ccc(S(=O)(=O)N3CCCCCC3)cc2)c1	0	4	x	0	-1	1	x	x
O=C1c2ccccc2C(=O)N1c1cccc2cccnc12	58*	1	-9	7	x	1	-4	-5
CCOC(=O)c1c(-c2cccs2)csc1NC(=O)COC(=O)c1c(C)noc1C	55*	5	-14	3	x	2	3	5
CCOC(=O)C1=C(COC(=O)CCc2ccc(CC)cc2)NC(=O)NC1C (configuration not stated)	-8	-8	x	2	0	-1	-1	1
COc1ccc(NC(=O)CCCCn2c(=O)[nH]c3ccccc3c2=O)cc1	5	-9	x	1	11	0	-3	-3
CCOC(=O)COc1ccccc1/C=N\NC(=O)c1cc2c(ccc3ccccc32)o1	3	18	-6	7	x	7	x	x
CC1CN(C(=O)c2cccc(S(=O)(=O)N3CCN(c4ccc(F)cc4)CC3)c2)CC(C)O1 (configuration not stated)	12	2	16	6	-37	-1	x	x
Cn1nc(C(=O)Nc2cc(Cl)ccc2N2CCCC2)c2ccccc2c1=O	14	5	x	0	5	3	x	x
